# Measured values published in ChEMBL document CHEMBL2346548, “Design, synthesis, and structure-activity relationship studies of tryptanthrins as antitubercular agents” (J Nat Prod, 2013).
# System: not listed separately
# Experiment: Solubility in simulated intestinal fluid at pH 7.6 by HPLC method
# Format: physicochemical
# Conditions: not given
# Procedure, shortened: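 Simulated intestinal fluid medium; each analogue 200 μM final in 2% DMSO, shaken 24 h at room temperature, then HPLC with photodiode array read at 230 nm; duplicate, means given.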
row,SMILES,solubility [µM]
1,CCOC(=O)c1ccc2c(c1)C(=O)c1nc3ccccc3c(=O)n1-2,11.1
2,O=C1c2cc(Cl)ccc2-n2c1nc1ccccc1c2=O,16.7
3,O=C1c2ccccc2-n2c1nc1ccc(Br)cc1c2=O,49.4
4,O=C1c2ccccc2-n2c1nc1ccccc1c2=O [TRYPTANTHRIN],12.9

# System: Mycobacterium tuberculosis
# Experiment: Antitubercular activity against Mycobacterium tuberculosis H37Rv incubated at 37 degC for 14 days in presence of 40% human serum by microplate alamar blue assay
# Format: functional
# Conditions: 336 h
# Procedure, shortened: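 This is the MABA run in 7H9 broth containing 40% human serum. Compounds were 2-fold serially diluted, and wells were inoculated with H37Rv at 2 × 10⁵ CFU/mL. Incubation was at 37 °C for 14 days, then Alamar Blue was added. MIC was the lowest concentration preventing the blue-to-pink colour change.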
row,SMILES,MIC [µg/mL]
1,CCOC(=O)c1ccc2c(c1)C(=O)c1nc3ccccc3c(=O)n1-2,1
2,O=C1c2cc(Cl)ccc2-n2c1nc1ccccc1c2=O,0.25
3,O=C1c2ccccc2-n2c1nc1ccc(Br)cc1c2=O,0.5
4,O=C1c2ccccc2-n2c1nc1ccccc1c2=O [TRYPTANTHRIN],1

# System: not listed separately
# Experiment: Distribution coefficient, log D of the compound between n-octanol and PBS buffer at pH 7.4 incubated for 1 hr by shake flask method
# Format: physicochemical
# Conditions: not given
# Procedure, shortened: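 Partition between n-octanol and PBS pH 7.4 after 1 h shaking at room temperature; phases analysed by HPLC with photodiode detection; logD = log10 of organic/aqueous amount.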
row,SMILES,logD at 1 h
1,CCOC(=O)c1ccc2c(c1)C(=O)c1nc3ccccc3c(=O)n1-2,2.94
2,O=C1c2cc(Cl)ccc2-n2c1nc1ccccc1c2=O,2.76
3,O=C1c2ccccc2-n2c1nc1ccc(Br)cc1c2=O,1.69
4,O=C1c2ccccc2-n2c1nc1ccccc1c2=O [TRYPTANTHRIN],2.29

# System: not listed separately
# Experiment: Half life in male rat at 56 mg/kg, po
# Format: ADME, organism-based
# Set-up: dose 56 mg/kg, route oral
# Conditions: in vivo
row,SMILES,half-life [h]
1,O=C1c2ccccc2-n2c1nc1ccccc1c2=O [TRYPTANTHRIN],5.6

# System: not listed separately
# Experiment: Aqueous solubility in PBS buffer at pH 7.4 by HPLC method
# Format: physicochemical
# Conditions: PBS buffer, read-out: solubility
# Procedure, shortened: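 Compound at 200 μM final in 2% DMSO in PBS pH 7.4, shaken 24 h at room temperature; quantified by HPLC with photodiode array detection at 230 nm; duplicate, mean reported.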
row,SMILES,solubility [µM]
1,CCOC(=O)c1ccc2c(c1)C(=O)c1nc3ccccc3c(=O)n1-2,3.8
2,O=C1c2cc(Cl)ccc2-n2c1nc1ccccc1c2=O,3.3

# Same assay, conditions: buffer
row,SMILES,solubility [µM]
1,O=C1c2ccccc2-n2c1nc1ccccc1c2=O [TRYPTANTHRIN],5.4

# System: not listed separately
# Experiment: Protein binding in human plasma at 10 uM incubated for 8 hrs at 37 degC by equilibrium dialysis method
# Format: ADME, cell-free
# Conditions: read-out: PPB (converted)
# Procedure, shortened: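 Equilibrium dialysis: 10 μM compound in 1% DMSO in human plasma vs 0.05 M phosphate buffer pH 7.5 across 12–14 K cutoff membrane, at least 8 h at 37 °C; HPLC-photodiode detection at 230 nm; duplicate means.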
row,SMILES,"fraction unbound at 8 h, 10 µM"
1,CCOC(=O)c1ccc2c(c1)C(=O)c1nc3ccccc3c(=O)n1-2,0.016
2,O=C1c2ccccc2-n2c1nc1ccccc1c2=O [TRYPTANTHRIN],0.041

# System: not listed separately
# Experiment: Permeability across apical to basolateral side in human Caco2 cells incubated for 1 hr at 37 degC by HPLC-MS/MS method
# Format: ADME, cell-based
# Conditions: Caco-2
# Procedure, shortened: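 TC7 (Caco-2 subclone) monolayer; 10 μM compound in 1% DMSO in HBSS-MES pH 6.5 on apical donor side, basolateral receiver pH 7.4; shaken 1 h at 37 °C; receiver sampled, HPLC-MS/MS; duplicate means.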
row,SMILES,Papp A→B at 1 h [×10⁻⁶ cm/s]
1,CCOC(=O)c1ccc2c(c1)C(=O)c1nc3ccccc3c(=O)n1-2,4.2
2,O=C1c2ccccc2-n2c1nc1ccccc1c2=O [TRYPTANTHRIN],60.1

# Target: CYP2C9 (Homo sapiens, UniProt P11712)
# Sequence (P11712 whole entry): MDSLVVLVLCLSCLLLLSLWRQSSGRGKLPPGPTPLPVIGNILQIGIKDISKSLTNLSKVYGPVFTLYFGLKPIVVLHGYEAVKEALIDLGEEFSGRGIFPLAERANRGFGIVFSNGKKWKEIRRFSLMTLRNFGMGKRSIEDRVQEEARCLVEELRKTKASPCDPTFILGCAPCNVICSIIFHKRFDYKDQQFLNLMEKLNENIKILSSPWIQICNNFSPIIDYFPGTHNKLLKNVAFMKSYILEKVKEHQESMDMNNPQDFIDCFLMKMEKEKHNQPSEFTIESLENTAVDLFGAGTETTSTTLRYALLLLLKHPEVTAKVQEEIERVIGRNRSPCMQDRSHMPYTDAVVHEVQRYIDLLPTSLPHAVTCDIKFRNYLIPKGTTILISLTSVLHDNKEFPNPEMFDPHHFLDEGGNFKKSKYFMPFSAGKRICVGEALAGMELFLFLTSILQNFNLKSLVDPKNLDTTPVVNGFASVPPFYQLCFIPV
# Experiment: Inhibition of human recombinant CYP2C9 at 10 uM incubated for 80 mins at 37 degC using 7-methoxy-4-trifluoromethylcoumarin substrate
# Format: ADME
# Conditions: recombinant CYP2C9, probe 7-methoxy-4-trifluoromethylcoumarin
row,SMILES,"inhibition at 80 min, 10 µM [%]"
1,CCOC(=O)c1ccc2c(c1)C(=O)c1nc3ccccc3c(=O)n1-2,38
2,O=C1c2cc(Cl)ccc2-n2c1nc1ccccc1c2=O,38
3,O=C1c2ccccc2-n2c1nc1ccc(Br)cc1c2=O,20
4,O=C1c2ccccc2-n2c1nc1ccccc1c2=O [TRYPTANTHRIN],25

# System: not listed separately
# Experiment: Solubility in simulated gastric fluid at pH 1.5 by HPLC method
# Format: physicochemical
# Conditions: not given
# Procedure, shortened: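 Compound at 200 μM final in 2% DMSO in simulated gastric fluid, shaken 24 h at room temperature; HPLC-photodiode array detection at 230 nm; duplicate means.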
row,SMILES,solubility [µM]
1,CCOC(=O)c1ccc2c(c1)C(=O)c1nc3ccccc3c(=O)n1-2,1.5
2,O=C1c2cc(Cl)ccc2-n2c1nc1ccccc1c2=O,26.8
3,O=C1c2ccccc2-n2c1nc1ccccc1c2=O [TRYPTANTHRIN],11.7

# Target: CYP3A4 (Homo sapiens, UniProt P08684)
# Sequence (P08684 whole entry): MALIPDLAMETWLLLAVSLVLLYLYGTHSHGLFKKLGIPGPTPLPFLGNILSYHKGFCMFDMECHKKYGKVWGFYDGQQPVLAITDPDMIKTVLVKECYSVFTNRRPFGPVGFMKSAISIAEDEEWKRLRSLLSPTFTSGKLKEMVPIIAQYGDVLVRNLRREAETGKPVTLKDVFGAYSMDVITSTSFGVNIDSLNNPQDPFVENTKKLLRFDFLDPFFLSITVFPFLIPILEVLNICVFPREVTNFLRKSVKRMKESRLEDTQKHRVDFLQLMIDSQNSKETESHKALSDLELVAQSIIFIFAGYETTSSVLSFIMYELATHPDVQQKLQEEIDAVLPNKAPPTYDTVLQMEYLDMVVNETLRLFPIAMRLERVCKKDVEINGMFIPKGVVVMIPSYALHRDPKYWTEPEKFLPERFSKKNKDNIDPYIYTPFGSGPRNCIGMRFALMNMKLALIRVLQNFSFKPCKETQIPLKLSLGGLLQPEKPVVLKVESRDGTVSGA
# Experiment: Inhibition of human recombinant CYP3A4 at 10 uM incubated for 30 mins at 37 degC using 7-benzyloxy-4-(trifluoromethyl)coumarin substrate
# Format: ADME
# Conditions: recombinant CYP3A4, probe 7-benzyloxy-4-(trifluoromethyl)coumarin
row,SMILES,"inhibition at 0.5 h, 10 µM [%]"
1,CCOC(=O)c1ccc2c(c1)C(=O)c1nc3ccccc3c(=O)n1-2,5
2,O=C1c2cc(Cl)ccc2-n2c1nc1ccccc1c2=O,10
3,O=C1c2ccccc2-n2c1nc1ccc(Br)cc1c2=O,10
4,O=C1c2ccccc2-n2c1nc1ccccc1c2=O [TRYPTANTHRIN],12

# System: not listed separately
# Experiment: Half life in female rat at 56 mg/kg, po
# Format: ADME, organism-based
# Set-up: dose 56 mg/kg, route oral
# Conditions: in vivo
row,SMILES,half-life [h]
1,O=C1c2ccccc2-n2c1nc1ccccc1c2=O [TRYPTANTHRIN],4.35

# System: Vero
# Experiment: Cytotoxicity against african green monkey Vero cells
# Format: cell-based, Chlorocebus sabaeus
# Conditions: Chlorocebus sabaeus, Vero; read-out: IC50
row,SMILES,IC50 [µg/mL]
1,CCOC(=O)c1ccc2c(c1)C(=O)c1nc3ccccc3c(=O)n1-2,> 16
2,O=C1c2cc(Cl)ccc2-n2c1nc1ccccc1c2=O,> 50
3,O=C1c2ccccc2-n2c1nc1ccc(Br)cc1c2=O,> 50
4,O=C1c2ccccc2-n2c1nc1ccccc1c2=O [TRYPTANTHRIN],> 8

# System: not listed separately
# Experiment: Metabolic stability in human liver microsomes assessed as parent compound remaining at 1 uM incubated for 1 hr by HPLC-MS/MS method
# Format: ADME, Microsome
# Conditions: read-out: Stability
# Procedure, shortened: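 Pooled mixed-gender human liver microsomes (0.3 mg/mL protein), 1 μM compound with NADP-regenerating system in phosphate buffer pH 7.4, 1 h at 37 °C; parent measured at start and end by HPLC-MS/MS; duplicate means.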
row,SMILES,"remaining at 1 h, 1 µM [%]"
1,CCOC(=O)c1ccc2c(c1)C(=O)c1nc3ccccc3c(=O)n1-2,0
2,O=C1c2ccccc2-n2c1nc1ccccc1c2=O [TRYPTANTHRIN],15

# System: Mycobacterium tuberculosis
# Experiment: Antitubercular activity against non-replicating Mycobacterium tuberculosis H37Rv incubated for 10 days by LORA method
# Format: functional
# Conditions: 240 h
# Procedure, shortened: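 H37Rv carrying pFCA-luxAB was adapted to low oxygen by gradual self-depletion in a sealed, slowly stirred flask. It was then exposed to compounds for 10 days under anaerobic conditions. Cultures recovered for 28 h in ambient oxygen before n-decanal substrate was added and luminescence read. MIC was the lowest concentration giving a 90% reduction in luminescence versus untreated controls.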
row,SMILES,MIC90 [µg/mL]
1,O=C1c2cc(Cl)ccc2-n2c1nc1ccccc1c2=O,> 50
2,O=C1c2ccccc2-n2c1nc1ccc(Br)cc1c2=O,> 50

# Target: CYP2C19 (Homo sapiens, UniProt P33261)
# Sequence (P33261 whole entry): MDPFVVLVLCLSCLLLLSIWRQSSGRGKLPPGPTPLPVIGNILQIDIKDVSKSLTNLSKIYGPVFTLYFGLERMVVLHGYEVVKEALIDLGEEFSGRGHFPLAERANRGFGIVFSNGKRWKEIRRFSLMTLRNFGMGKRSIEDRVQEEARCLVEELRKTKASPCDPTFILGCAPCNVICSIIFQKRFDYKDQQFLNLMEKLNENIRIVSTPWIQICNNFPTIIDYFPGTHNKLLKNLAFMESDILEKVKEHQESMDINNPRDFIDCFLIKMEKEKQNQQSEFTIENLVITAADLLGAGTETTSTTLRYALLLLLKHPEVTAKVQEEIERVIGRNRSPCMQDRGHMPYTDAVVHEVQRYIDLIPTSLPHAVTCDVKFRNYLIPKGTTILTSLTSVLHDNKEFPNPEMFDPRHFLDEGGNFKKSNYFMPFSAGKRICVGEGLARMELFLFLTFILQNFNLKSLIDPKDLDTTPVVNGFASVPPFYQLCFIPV
# Experiment: Inhibition of human recombinant CYP2C19 at 10 uM incubated for 60 mins at 37 degC using 3-cyano-7-ethoxycoumarin substrate
# Format: ADME
# Conditions: recombinant CYP2C19, probe 3-cyano-7-ethoxycoumarin
row,SMILES,"inhibition at 1 h, 10 µM [%]"
1,CCOC(=O)c1ccc2c(c1)C(=O)c1nc3ccccc3c(=O)n1-2,10
2,O=C1c2cc(Cl)ccc2-n2c1nc1ccccc1c2=O,13
3,O=C1c2ccccc2-n2c1nc1ccc(Br)cc1c2=O,10
4,O=C1c2ccccc2-n2c1nc1ccccc1c2=O [TRYPTANTHRIN],9

# System: Mycobacterium tuberculosis
# Experiment: Antitubercular activity against Mycobacterium tuberculosis H37Rv incubated at 37 degC for 7 days by microplate alamar blue assay
# Format: functional
# Conditions: not given
# Procedure, shortened: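 Mtb H37Rv was grown in 7H9 broth with glycerol, Casitone, 10% OADC and 0.05% Tween 80 to OD600 0.4. Compounds were 2-fold serially diluted from DMSO stocks in 7H9, and wells were inoculated at 2 × 10⁵ CFU/mL. After 7 days at 37 °C, Alamar Blue was added and read after a further 24 h. MIC was the lowest concentration preventing the blue-to-pink change.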
row,SMILES,MBC90 [µg/mL]
1,O=C1c2cc(Cl)ccc2-n2c1nc1ccccc1c2=O,0.125
2,O=C1c2ccccc2-n2c1nc1ccc(Br)cc1c2=O,0.5
3,O=C1c2ccccc2-n2c1nc1ccccc1c2=O [TRYPTANTHRIN],1

# Same assay, conditions: Mycobacterium tuberculosis, H37Rv, 168 h
row,SMILES,MIC [µg/mL]
1,CCOC(=O)c1ccc2c(c1)C(=O)c1nc3ccccc3c(=O)n1-2,0.5
2,O=C1c2cc(Cl)ccc2-n2c1nc1ccccc1c2=O,0.125
3,O=C1c2ccccc2-n2c1nc1ccc(Br)cc1c2=O,0.25
4,O=C1c2ccccc2-n2c1nc1ccccc1c2=O [TRYPTANTHRIN],1

# System: not listed separately
# Experiment: Permeability across basolateral to apical side in human Caco2 cells incubated for 1 hr at 37 degC by HPLC-MS/MS method
# Format: ADME, cell-based
# Conditions: Caco-2
row,SMILES,Papp B→A at 1 h [×10⁻⁶ cm/s]
1,CCOC(=O)c1ccc2c(c1)C(=O)c1nc3ccccc3c(=O)n1-2,0.8
2,O=C1c2ccccc2-n2c1nc1ccccc1c2=O [TRYPTANTHRIN],22.5

# System: not listed separately
# Experiment: Efflux ratio in human Caco2 cells incubated for 1 hr at 37 degC by HPLC-MS/MS method
# Format: ADME, cell-based
# Conditions: Caco-2
row,SMILES,efflux ratio at 1 h
1,O=C1c2ccccc2-n2c1nc1ccccc1c2=O [TRYPTANTHRIN],> 1
